# ChEMBL document CHEMBL1148485, “Synthesis and biological evaluation of new selective cytotoxic cyclolignans derived from podophyllotoxin” (J Med Chem, 2004)
# How the values were obtained:
# [1] = system: A549; experiment: In vitro cytotoxicity against A-549 (human lung carcinoma) cell line.; type: functional, cell-based
# [2] = system: HeLa; experiment: Tested for effect of compound on G2/M cell cycle phase and apoptosis in HeLa cells at a dose of 10E-6 for 48 hr; type: functional, Homo sapiens
# In short: (§1)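 HeLa cells were grown in DMEM with 10% heat-inactivated FCS and 2 mM L-glutamine at 37 °C in 5% CO2. They were exposed to 10^-6 to 10^-8 M for 24, 48 or 72 h. Then (3-5)×10^5 cells were fixed overnight in 70% ethanol at 4 °C, PBS-washed, and given 1 mg/mL RNase A plus 20 µg/mL propidium iodide for 1 h at room temperature. DNA content was read by flow cytometry. Sub-G1 (hypodiploid) % counted as apoptotic. Untreated controls were run in parallel. Representative of three independent experiments.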
# [3] = system: HT-29; experiment: In vitro cytotoxicity against HT-29 (human colon carcinoma) cell line.; type: functional, cell-based
# [4] = system: HeLa; experiment: Tested for effect of compound on Sub-G1 cell cycle phase and apoptosis in HeLa cells at a dose of 10E-6 for 24 hr; type: functional, Homo sapiens
# In short: (§2)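 HeLa cells grown in DMEM with 10% heat-inactivated FCS, 2 mM L-glutamine, penicillin and gentamicin at 37 °C, 5% CO2. Exposed to compound at 10^-6 to 10^-8 M for 24, 48 or 72 h, untreated controls run in parallel. (3-5) × 10^5 cells fixed overnight in 70% ethanol at 4 °C, then RNase A plus propidium iodide. Phase fractions measured by flow cytometry, with sub-G1 (hypodiploid) cells counted as apoptotic. Three independent experiments.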
# [5] = system: HeLa; experiment: Tested for effect of compound on Sub-G1 cell cycle phase and apoptosis in HeLa cells at a dose of 10E-6 for 48 hr; type: functional, Homo sapiens; in short: as §2
# [6] = system: HeLa; experiment: Tested for effect of compound on Sub-G1 cell cycle phase and apoptosis in HeLa cells at a dose of 10E-6 for 72 hr; type: functional, Homo sapiens; in short: as §2
# [7] = system: HeLa; experiment: Tested for effect of compound on Sub-G1 cell cycle phase and apoptosis in HeLa cells at a dose of 10E-7 for 24 hr; type: functional, Homo sapiens; in short: as §2
# [8] = system: HeLa; experiment: Tested for effect of compound on Sub-G1 cell cycle phase and apoptosis in HeLa cells at a dose of 10E-7 for 48 hr; type: functional, Homo sapiens; in short: as §2
# [9] = system: HeLa; experiment: Tested for effect of compound on Sub-G1 cell cycle phase and apoptosis in HeLa cells at a dose of 10E-7 for 72 hr; type: functional, Homo sapiens; in short: as §2
# [10] = system: HeLa; experiment: Tested for effect of compound on Sub-G1 cell cycle phase and apoptosis in HeLa cells at a dose of 10E-8 for 24 hr; type: functional, Homo sapiens; in short: as §2
# [11] = system: HeLa; experiment: Tested for effect of compound on Sub-G1 cell cycle phase and apoptosis in HeLa cells at a dose of 10E-8 for 48 hr; type: functional, Homo sapiens; in short: as §2
# [12] = system: HeLa; experiment: Tested for effect of compound on Sub-G1 cell cycle phase and apoptosis in HeLa cells at a dose of 10E-8 for 72 hr; type: functional, Homo sapiens; in short: as §2
# [13] = system: HeLa; experiment: Tested for effect of compound on G2/M cell cycle phase and apoptosis in HeLa cells at a dose of 10E-8 for 24 hr; type: functional, Homo sapiens; in short: as §2
# [14] = system: HeLa; experiment: Tested for effect of compound on G2/M cell cycle phase and apoptosis in HeLa cells at a dose of 10E-8 for 48 hr; type: functional, Homo sapiens; in short: as §2
# [15] = system: HeLa; experiment: Tested for effect of compound on G2/M cell cycle phase and apoptosis in HeLa cells at a dose of 10E-8 for 72 hr; type: functional, Homo sapiens; in short: as §2
# [16] = system: HeLa; experiment: Tested for effect of compound on S cell cycle phase and apoptosis in HeLa cells at a dose of 10E-6 for 24 hr; type: functional, Homo sapiens; in short: as §2
# [17] = system: HeLa; experiment: Tested for effect of compound on S cell cycle phase and apoptosis in HeLa cells at a dose of 10E-6 for 48 hr; type: functional, Homo sapiens; in short: as §2
# [18] = system: HeLa; experiment: Tested for effect of compound on S cell cycle phase and apoptosis in HeLa cells at a dose of 10E-6 for 72 hr; type: functional, Homo sapiens; in short: as §2
# [19] = system: HeLa; experiment: Tested for effect of compound on S cell cycle phase and apoptosis in HeLa cells at a dose of 10E-7 for 24 hr; type: functional, Homo sapiens; in short: as §2
# [20] = system: HeLa; experiment: Tested for effect of compound on S cell cycle phase and apoptosis in HeLa cells at a dose of 10E-7 for 48 hr; type: functional, Homo sapiens; in short: as §2
# [21] = system: HeLa; experiment: Tested for effect of compound on S cell cycle phase and apoptosis in HeLa cells at a dose of 10E-7 for 72 hr; type: functional, Homo sapiens; in short: as §2
# [22] = system: HeLa; experiment: Tested for effect of compound on S cell cycle phase and apoptosis in HeLa cells at a dose of 10E-8 for 24 hr; type: functional, Homo sapiens; in short: as §2
# [23] = system: HeLa; experiment: Tested for effect of compound on S cell cycle phase and apoptosis in HeLa cells at a dose of 10E-8 for 48 hr; type: functional, Homo sapiens; in short: as §2
# [24] = system: HeLa; experiment: Tested for effect of compound on S cell cycle phase and apoptosis in HeLa cells at a dose of 10E-8 for 72 hr; type: functional, Homo sapiens; in short: as §2
# [25] = system: HeLa; experiment: Tested for effect of compound on G0/G1 cell cycle phase and apoptosis in HeLa cells at a dose of 10E-6 for 24 hr; type: functional, Homo sapiens; in short: as §1
# [26] = system: HeLa; experiment: Tested for effect of compound on G0/G1 cell cycle phase and apoptosis in HeLa cells at a dose of 10E-6 for 48 hr; type: functional, Homo sapiens; in short: as §1
# [27] = system: HeLa; experiment: Tested for effect of compound on G0/G1 cell cycle phase and apoptosis in HeLa cells at a dose of 10E-6 for 72 hr; type: functional, Homo sapiens; in short: as §1
# [28] = system: HeLa; experiment: Tested for effect of compound on G0/G1 cell cycle phase and apoptosis in HeLa cells at a dose of 10E-7 for 24 hr; type: functional, Homo sapiens; in short: as §1
# [29] = system: HeLa; experiment: Tested for effect of compound on G0/G1 cell cycle phase and apoptosis in HeLa cells at a dose of 10E-7 for 48 hr; type: functional, Homo sapiens; in short: as §1
# [30] = system: HeLa; experiment: Tested for effect of compound on G0/G1 cell cycle phase and apoptosis in HeLa cells at a dose of 10E-7 for 72 hr; type: functional, Homo sapiens; in short: as §1
# [31] = system: HeLa; experiment: Tested for effect of compound on G0/G1 cell cycle phase and apoptosis in HeLa cells at a dose of 10E-8 for 24 hr; type: functional, Homo sapiens; in short: as §1
# [32] = system: HeLa; experiment: Tested for effect of compound on G0/G1 cell cycle phase and apoptosis in HeLa cells at a dose of 10E-8 for 48 hr; type: functional, Homo sapiens; in short: as §1
# [33] = system: HeLa; experiment: Tested for effect of compound on G0/G1 cell cycle phase and apoptosis in HeLa cells at a dose of 10E-8 for 72 hr; type: functional, Homo sapiens; in short: as §1
# [34] = system: HeLa; experiment: Tested for effect of compound on G2/M cell cycle phase and apoptosis in HeLa cells at a dose of 10E-6 for 24 hr; type: functional, Homo sapiens; in short: as §1
# [35] = system: HeLa; experiment: Tested for effect of compound on G2/M cell cycle phase and apoptosis in HeLa cells at a dose of 10E-6 for 72 hr; type: functional, Homo sapiens; in short: as §2
# [36] = system: HeLa; experiment: Tested for effect of compound on G2/M cell cycle phase and apoptosis in HeLa cells at a dose of 10E-7 for 24 hr; type: functional, Homo sapiens; in short: as §2
# [37] = system: HeLa; experiment: Tested for effect of compound on G2/M cell cycle phase and apoptosis in HeLa cells at a dose of 10E-7 for 48 hr; type: functional, Homo sapiens; in short: as §2
# [38] = Selectivity index is the ratio of IC50 of P-388 cell line to that of HT-29; type: functional
# [39] = system: P388; experiment: Tested in vitro for antineoplastic activity against P-388 (lymphoid neoplasm from DBA/2 mouse) tumor cell line; type: functional, cell-based
# In short: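 P-388 cells seeded at 1 × 10^4 cells/well in MEM–10% FCS containing graded compound concentrations. Incubated 4 days at 37 °C, 10% CO2, 98% humidity. Inhibition scored by inverted microscopy against untreated controls, which were kept in exponential growth. Mean of duplicate wells.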
# [40] = system: HeLa; experiment: Tested for effect of compound on G2/M cell cycle phase and apoptosis in HeLa cells at a dose of 10E-7 for 72 hr; type: functional, Homo sapiens; in short: as §2
# [41] = system: SK-MEL-28; experiment: Tested in vitro for antineoplastic activity against MEL-28 (human melanoma) tumor cell line; type: functional, cell-based
# In short: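 MEL-28 cells seeded at 2 × 10^4 cells/well in MEM–10% FCS containing graded compound concentrations. Incubated 4 days at 37 °C, 10% CO2, 98% humidity. Stained with crystal violet and inhibition judged against untreated controls, which were kept in exponential growth. Mean of duplicate wells.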
compound,measurement,setting,value
COC(=O)[C@@H]1C(/C=N/c2ccc(OC)cc2)=Cc2cc3c(cc2C1c1cc(OC)c(OC)c(OC)c1)OCO3 (stereo partly drawn),IC50,"[1]; Homo sapiens, A549",94 nM
same,Activity,[2],47.8%
same,IC50,"[3]; Homo sapiens, HT-29",9.4 nM
same,Activity,[4],1.9%
same,Activity,[5],25.3%
same,Activity,[6],49.4%
same,Activity,[7],1.6%
same,Activity,[8],5.2%
same,Activity,[9],27.1%
same,Activity,[10],1.4%
same,Activity,[11],1.9%
same,Activity,[12],2.7%
same,Activity,[13],28.2%
same,Activity,[14],25.5%
same,Activity,[15],26.6%
same,Activity,[16],5.3%
same,Activity,[17],6%
same,Activity,[18],20.8%
same,Activity,[19],18.8%
same,Activity,[20],6.2%
same,Activity,[21],13.6%
same,Activity,[22],15.3%
same,Activity,[23],15.1%
same,Activity,[24],11.4%
same,Activity,[25],2%
same,Activity,[26],20.9%
same,Activity,[27],19.4%
same,Activity,[28],33.5%
same,Activity,[29],7.7%
same,Activity,[30],35.1%
same,Activity,[31],55.1%
same,Activity,[32],57.5%
same,Activity,[33],59.3%
same,Activity,[34],90.8%
same,Activity,[35],10.4%
same,Activity,[36],46.1%
same,Activity,[37],80.9%
same,Selectivity index,[38],100
same,IC50,[39],940 nM
same,Activity,[40],24.2%
CC/N=C/C1=Cc2cc3c(cc2[C@@H](c2cc(OC)c(OC)c(OC)c2)[C@@H]1C(=O)OC)OCO3 (stereo in doubt; 5),IC50,[1]; a549,22 nM
same,IC50,[3]; ht-29,2.2 nM
same,IC50,[41],22 nM
same,Selectivity index,[38],500
same,IC50,[39],1100 nM
COC(=O)[C@@H]1C(/C=N/c2cc(OC)c(OC)c(OC)c2)=Cc2cc3c(cc2C1c1cc(OC)c(OC)c(OC)c1)OCO3 (stereo partly drawn),IC50,"[1]; Homo sapiens, A549",210 nM
same,IC50,"[3]; Homo sapiens, HT-29",21 nM
same,IC50,[41],420 nM
same,Selectivity index,[38],40
same,IC50,[39],850 nM
CC/N=C/C1=Cc2c(cc3c(c2OC)OCO3)C(c2cc(OC)c(OC)c(OC)c2)[C@@H]1C(=O)OC (stereo partly drawn),IC50,"[1]; Homo sapiens, A549",> 10000 nM
same,IC50,"[3]; Homo sapiens, HT-29",100 nM
same,IC50,[41],1000 nM
COC(=O)[C@@H]1C(/C=N/c2ccccc2)=Cc2cc3c(cc2C1c1cc(OC)c(OC)c(OC)c1)OCO3 (stereo partly drawn),IC50,"[1]; Homo sapiens, A549",20 nM
same,IC50,"[3]; Homo sapiens, HT-29",20 nM
same,IC50,[41],1200 nM
same,Selectivity index,[38],25
same,IC50,[39],500 nM
COC(=O)[C@@H]1C(/C=N/CCO)=Cc2cc3c(cc2C1c1cc(OC)c(OC)c(OC)c1)OCO3 (stereo partly drawn),IC50,"[1]; Homo sapiens, A549",110 nM
same,IC50,"[3]; Homo sapiens, HT-29",21 nM
same,IC50,[41],210 nM
same,Selectivity index,[38],10
same,IC50,[39],210 nM
CCCCCC/N=C/C1=Cc2cc3c(cc2C(c2cc(OC)c(OC)c(OC)c2)[C@@H]1C(=O)OC)OCO3 (stereo partly drawn),IC50,"[1]; Homo sapiens, A549",200 nM
same,IC50,"[3]; Homo sapiens, HT-29",20 nM
same,IC50,[41],490 nM
same,Selectivity index,[38],100
same,IC50,[39],2000 nM
COC(=O)[C@@H]1C(/C=N/c2cncnc2N)=Cc2cc3c(cc2C1c1cc(OC)c(OC)c(OC)c1)OCO3 (stereo partly drawn),IC50,"[1]; Homo sapiens, A549",23 nM
same,IC50,"[3]; Homo sapiens, HT-29",23 nM
same,IC50,[41],1000 nM
same,Selectivity index,[38],83
same,IC50,[39],1900 nM
